Results reported in ChEMBL document CHEMBL5230175, “The war on hTG2: warhead optimization in small molecule human tissue transglutaminase inhibitors” (RSC Med Chem, 2023).

Assays:
[1] = Metabolic stability in pooled cryopreserved human hepatocytes assessed as half-life at 1 uM measured upto 120 mins by LC-MS/MS analysis; format: ADME, cell-based, Hepatocyte
In short: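 Samples were taken at 0, 5, 15, 30, 60 and 120 min, acetonitrile-quenched with internal standard, and analysed by LC-MS/MS. Half-life came from exponential decay of the parent/IS ratio relative to T = 0.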

[2] = Metabolic stability in human whole blood assessed as half-life at 1 to 5 uM measured upto 120 mins by LC-MS/MS analysis; format: ADME, tissue-based; settings: dose 1-5 µM
In short: (§1)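 Pooled human whole blood (K3-EDTA) was spiked to 1 or 5 μM compound. Aliquots taken at 0, 15, 30, 60 and 120 min were quenched in acetonitrile with 0.1% formic acid and internal standard, then analysed by LC-MS/MS. Percent parent remaining is the peak-area ratio versus T = 0; half-life comes from an exponential decay fit.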

[3] = Metabolic stability in human whole blood assessed as drug degradation measured upto 120 mins by LC-MS/ms analysis; format: ADME, tissue-based; settings: 2 h; in short: as §1
[4] = GSH reactivity in aqueous buffer assessed as GSH adduct formation by measuring corrected intrinsic second order rate constant (K2 corrected) by HPLC analysis; format: physicochemical
In short: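 GSH stock diluted to final 15 mM in aqueous buffer (pH 8.0 used, 7.4 too slow), reaction started with inhibitor at final 0.5 mM, 2% v/v DMSO. Incubated at 22 °C and aliquots taken over at least 5–6 half-lives. HPLC with UV 214/254 nm tracked adduct growth and inhibitor loss, fitted mono-exponentially to give pseudo-first-order kobs. kobs was divided by [thiol] and then by the thiolate fraction (pKa 8.7) to give kcorr2. Run in duplicate.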

[5] = biological target: T1, Protein-glutamine gamma-glutamyltransferase (Homo sapiens) (UniProt P21980); test: Irreversible inhibition of human TG2 using Cbz-Glu-(gamma-p-nitrophenylester)Gly (AL5) as substrate assessed as substrate hydrolysis by measuring observed binding constant incubated for 20 mins by colorimetric assay
T1 sequence (whole entry): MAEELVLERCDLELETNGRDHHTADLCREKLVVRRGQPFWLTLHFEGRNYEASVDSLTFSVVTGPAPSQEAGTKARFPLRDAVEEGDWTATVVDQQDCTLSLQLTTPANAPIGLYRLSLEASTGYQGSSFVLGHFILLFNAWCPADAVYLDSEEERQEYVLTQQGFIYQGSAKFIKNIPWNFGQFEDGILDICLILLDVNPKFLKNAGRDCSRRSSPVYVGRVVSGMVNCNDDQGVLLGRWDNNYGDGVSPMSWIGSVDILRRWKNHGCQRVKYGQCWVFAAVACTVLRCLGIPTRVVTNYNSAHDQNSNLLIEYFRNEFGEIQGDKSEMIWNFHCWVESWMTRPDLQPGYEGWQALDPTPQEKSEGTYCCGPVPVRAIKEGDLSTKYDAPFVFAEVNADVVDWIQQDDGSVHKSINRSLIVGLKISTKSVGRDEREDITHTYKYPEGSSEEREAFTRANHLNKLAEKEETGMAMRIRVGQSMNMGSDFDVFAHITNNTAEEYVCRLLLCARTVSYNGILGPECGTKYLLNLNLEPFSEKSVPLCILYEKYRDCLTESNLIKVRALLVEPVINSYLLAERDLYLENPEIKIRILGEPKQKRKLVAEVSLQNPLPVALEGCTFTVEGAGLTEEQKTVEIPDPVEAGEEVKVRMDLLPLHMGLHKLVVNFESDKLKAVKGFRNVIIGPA

[6] = biological target: T2, Protein-glutamine gamma-glutamyltransferase K (Homo sapiens) (UniProt P22735); test: Irreversible inhibition of human TG1 using Cbz-Glu-(gamma-p-nitrophenylester)Gly (AL5) as substrate assessed as substrate hydrolysis by measuring observed binding constant incubated for 100 mins by colorimetric assay
T2 sequence (whole entry): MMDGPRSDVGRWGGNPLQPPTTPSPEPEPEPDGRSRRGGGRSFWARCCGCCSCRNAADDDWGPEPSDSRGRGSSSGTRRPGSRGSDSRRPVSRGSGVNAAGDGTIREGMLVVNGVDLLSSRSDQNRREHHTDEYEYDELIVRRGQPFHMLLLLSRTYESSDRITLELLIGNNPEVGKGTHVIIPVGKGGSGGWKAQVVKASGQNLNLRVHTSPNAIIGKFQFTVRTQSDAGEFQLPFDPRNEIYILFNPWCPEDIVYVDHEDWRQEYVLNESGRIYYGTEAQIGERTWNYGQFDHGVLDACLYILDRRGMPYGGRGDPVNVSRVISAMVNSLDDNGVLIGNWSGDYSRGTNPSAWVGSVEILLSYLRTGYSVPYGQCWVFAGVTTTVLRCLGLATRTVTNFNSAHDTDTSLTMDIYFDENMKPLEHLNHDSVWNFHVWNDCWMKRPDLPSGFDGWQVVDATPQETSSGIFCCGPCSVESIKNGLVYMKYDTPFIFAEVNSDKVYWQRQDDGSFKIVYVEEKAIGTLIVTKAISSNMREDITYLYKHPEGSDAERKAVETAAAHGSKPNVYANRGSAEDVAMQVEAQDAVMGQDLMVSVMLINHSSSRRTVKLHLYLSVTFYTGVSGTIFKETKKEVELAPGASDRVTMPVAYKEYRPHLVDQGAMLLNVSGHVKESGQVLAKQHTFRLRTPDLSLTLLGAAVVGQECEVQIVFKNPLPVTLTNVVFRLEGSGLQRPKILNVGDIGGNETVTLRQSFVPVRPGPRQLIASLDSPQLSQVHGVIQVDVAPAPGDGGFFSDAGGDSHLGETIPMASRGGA

[7] = biological target: T3, Protein-glutamine gamma-glutamyltransferase E (Homo sapiens) (UniProt Q08188); test: Reversible inhibition of activated human TG3 using peptidic FRET-quenched probe A101 as substrate by fluorescence based assay relative to control; settings: concentration not given here
T3 sequence (whole entry): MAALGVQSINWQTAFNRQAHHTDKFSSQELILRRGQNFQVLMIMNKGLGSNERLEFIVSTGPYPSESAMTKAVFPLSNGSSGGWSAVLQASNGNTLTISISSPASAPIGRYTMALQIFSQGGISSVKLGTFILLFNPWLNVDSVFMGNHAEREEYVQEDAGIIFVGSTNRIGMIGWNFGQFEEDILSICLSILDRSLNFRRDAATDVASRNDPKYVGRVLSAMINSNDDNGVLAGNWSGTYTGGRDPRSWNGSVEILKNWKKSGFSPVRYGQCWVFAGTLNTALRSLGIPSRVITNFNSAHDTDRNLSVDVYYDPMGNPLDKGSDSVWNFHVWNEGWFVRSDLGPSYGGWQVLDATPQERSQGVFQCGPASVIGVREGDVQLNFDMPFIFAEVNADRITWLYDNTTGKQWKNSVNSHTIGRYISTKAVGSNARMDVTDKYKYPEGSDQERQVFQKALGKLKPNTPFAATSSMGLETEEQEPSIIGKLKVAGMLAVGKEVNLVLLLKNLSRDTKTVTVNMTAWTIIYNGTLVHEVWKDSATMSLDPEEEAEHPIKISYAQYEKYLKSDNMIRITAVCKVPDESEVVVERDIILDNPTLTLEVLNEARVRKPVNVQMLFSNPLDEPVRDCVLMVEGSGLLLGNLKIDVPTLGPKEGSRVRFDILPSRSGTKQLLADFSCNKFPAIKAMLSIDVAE

Row | half-life at 1 µM [1] [h] | half-life at up to 5 µM [2] [h] | Stability [3] | K [4] | K [5] [min⁻¹] | K [6] [min⁻¹] | inhibition [7] [%] | Structure (SMILES)
1 | > 2 | > 2 | Stable | 0.079 10^-3/M/min | 0.5 | 0.023 | 59.1 | C=CC(=O)NCC(=O)N1CCN(C(=O)C23CC4CC(CC(C4)C2)C3)CC1
2 | > 2 | > 2 | Stable | 1.48 10^-3/M/min | 0.537 | 0.018 | 41.5 | O=C(CCl)NCC(=O)N1CCN(C(=O)C23CC4CC(CC(C4)C2)C3)CC1
